Screening data: PubChem, several laboratories
A selection: hits, their analogues and other compounds. The true share with any hit is near 0.65%.
TNAP act DEA = activators of human TNAP at intermediate phosphate acceptor; P05186; purified TNAP, CDP-star luminescence, 100 mM DEA, 30 min; active compounds read high; scale: 0 levamisole-inhibited, 1 vehicle-only enzyme; activation factor at 20 µM; 64,000 tested, under 10 active; AID 813;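 active = activation factor of at least 2 at 20 µM, relative to controls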
AP complement = orthogonal test for alternative complement pathway inhibitors | Human serum alternative complement pathway, LPS-coated ELISA, C3 deposition; tested in compound mixtures | inhibition, % at 5 µM | actives 0.08% (n = 62,000) | AID 1235;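 active = inhibition above 30% in each of the two pooled mixtures holding the compound, so the lower value exceeds 30%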;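 note: 0% = serum in Mg-EGTA without compound and 100% = EDTA serum blank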
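Medium: diluted human serum in Mg2+-EGTA GVB++. Assay system: human serum complement alternative pathway, C3 deposition onto LPS. Also added: Plate-bound LPS. Technique: Anti-C3 ELISA, OD 450 nm. Measure: percent inhibition. Incubation: 1 h at 37 °C. Dosing: 5 µM each compound, pools of ten, 50 µM per pool.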
HePTP inhibitor = inhibitors of human HePTP phosphatase | P35236 | recombinant HePTP phosphatase activity, OD absorbance | inhibition, % at 20 µM | actives 0.64% (n = 110,000) | AID 521; in the data active = inhibition above about 50%;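 note: plate controls were vehicle for no effect and reference inhibitor for full effect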
Target sequence (P35236 whole entry, looked up): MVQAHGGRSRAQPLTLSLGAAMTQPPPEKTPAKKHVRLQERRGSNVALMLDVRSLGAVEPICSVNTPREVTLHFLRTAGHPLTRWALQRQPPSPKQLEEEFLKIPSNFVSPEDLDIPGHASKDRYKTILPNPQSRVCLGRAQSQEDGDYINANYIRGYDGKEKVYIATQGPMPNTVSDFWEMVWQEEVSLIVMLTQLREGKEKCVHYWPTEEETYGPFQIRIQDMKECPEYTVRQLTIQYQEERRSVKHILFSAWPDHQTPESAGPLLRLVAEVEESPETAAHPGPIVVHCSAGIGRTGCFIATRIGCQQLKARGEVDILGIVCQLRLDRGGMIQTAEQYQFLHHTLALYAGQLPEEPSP
* marks the source's active call; other numbers are inactive results; nt = no result shown.

SMILES | TNAP act DEA | AP complement | HePTP inhibitor
O=C(Nc1nc2ccc3ccccc3c2s1)c1cccc(Br)c1 | nt | nt | 12.1
Cc1cccc(C(=O)Nc2ccc3nn(-c4ccc(F)cc4)nc3c2)c1 | nt | nt | -10.7
O=c1cc(-c2ccc([N+](=O)[O-])cc2)nc2cc(-c3ccc(F)cc3)[nH]n12 | nt | nt | 12.3
CCOc1cc(/C=C2/C(=N)N3N=C(CC)SC3=NC2=O)ccc1OC(=O)c1cccc([N+](=O)[O-])c1 | nt | nt | 103.4*
Cc1ccc(CNC(=O)C(=O)Nc2ccc(C)cc2)cc1 | nt | nt | -3.6
O=C1NC(=S)N(c2cccc(Br)c2)C(=O)/C1=C/c1ccc(-c2ccc(C(=O)O)cc2)o1 | nt | nt | 69.4*
CCOC(=O)c1c(NC(=O)C2CCCO2)sc(C(=O)N(CC)CC)c1C (centres undefined) | nt | nt | -3.1
O=C(Oc1ccc(/C=N/n2cnnc2)cc1)c1ccco1 | nt | nt | -5.2
Cc1cc(N2C(=O)NC(=O)/C(=C\c3ccc(N(C)C)o3)C2=O)ccc1Br | nt | nt | -8.3
CC(=O)c1sc(NC(=O)c2ccc3c(c2)OCO3)nc1C | nt | nt | 103.1*
COc1cc(/C=C2\C(=O)N(c3cccc(C(=O)O)c3)N=C2C)c([N+](=O)[O-])cc1OC | nt | nt | 74.7*
Oc1oc(-c2ccccc2)cc1N=Nc1ccccc1 | nt | nt | 10.9
O=c1oc2cc(O)c([N+](=O)[O-])cc2cc1-c1csc(-c2ccc(Cl)cc2)n1 | nt | nt | 8.7
CCCCOC(=O)c1cccc(NC(=O)c2ccc(OC)cc2)c1 | nt | nt | 104.2*
COc1ccc(OC)c(N2C(=O)CC(Cc3cc(C)cc(C)c3)C2=O)c1 (centres undefined) | nt | nt | 97.2*
CC(C)c1ccc(C2NN=C(c3ccccc3)S2)cc1 (centres undefined) | nt | nt | 8.0
CN(C1=NC(=O)S/C1=C\c1ccc([N+](=O)[O-])cc1)c1ccc(O)cc1 | nt | nt | 55.8*
O=C1CC(Nc2ccc(F)cc2)C(=O)N1c1ccccc1C(F)(F)F (centres undefined) | nt | nt | -9.2
COc1cc(/C=C2\C(=O)N(c3cccc(C(=O)O)c3)N=C2C)ccc1O | nt | nt | 23.8
O=C1/C(=C\c2cc([N+](=O)[O-])cc(Br)c2O)SC(=S)N1c1cccc(Cl)c1 | nt | nt | 100.9*
Cc1ccc(N2C(=O)NC(=O)/C(=C/c3ccc(-c4ccc(F)cc4)o3)C2=O)cc1 | nt | nt | 12.3
O=C(Nc1ccc(I)cc1Cl)c1ccc([N+](=O)[O-])cc1 | nt | nt | 87.8*
O=C(Nc1ccccc1C(=O)Nc1ccc(Cl)cc1)c1ccco1 | nt | nt | 103.2*
O=C(NCC1CCCO1)c1cc(-c2ccco2)nc2ccccc12 (centres undefined) | 1 | 3.2 | 19.5
O=C1NN(c2ccc(Cl)c(Cl)c2)C(=O)/C1=C/c1cccn1-c1ccc([N+](=O)[O-])cc1 | nt | nt | 5.6
SMILES | TNAP act DEA | AP complement | HePTP inhibitor
O=C1/C(=C/c2cc([N+](=O)[O-])ccc2Cl)SC(=S)N1c1ccccc1 | nt | nt | 1.7
COc1cc(Br)c(/C=C2/C(=O)N(c3ccc(C)cc3)N=C2C)cc1OC | nt | nt | -1.2
CC(C)(C)NC(=O)C(=O)N/N=C/c1ccc(Cl)cc1Cl | nt | nt | 0.4
O=[N+]([O-])c1cc(C(F)(F)F)ccc1NCCNC(=S)Nc1ccc(Cl)cc1 | nt | nt | 103.9*
O=C1C(Cl)=CC(=NS(=O)(=O)c2ccccc2)C=C1Cl | nt | nt | 87.1*
Cc1cccc2c1nc1s/c(=C\c3ccc(-c4ccccc4F)o3)c(=O)n12 | nt | nt | 10.4
CCCCCCCNc1nc(OC)nc(N2CCCCC2)n1 | nt | nt | -9.8
Cc1cccc(Nc2ccccc2C(=O)O)c1C | 0.9 | 0.5 | -2.3
CC(C)c1ccc(N2C(=O)NC(=O)/C(=C/c3ccc(F)cc3)C2=O)cc1 | nt | nt | -1.5
O=C(Nc1ccccc1)NC1CCCCC1 | nt | nt | 88.9*
O=C(Nc1nc2ccc3ccccc3c2s1)c1ccc(C(=O)c2ccccc2)cc1 | nt | nt | 103.6*
Cn1c(O)c(C=NC(C)(CO)CO)c(=O)n(C)c1=S | nt | nt | -13.0
O=C(NCC1CCN(C(=O)c2ccc(Cl)c(Cl)c2)CC1)c1ccc(Cl)c(Cl)c1 | nt | nt | -19.6
CCC1=NN(C(=O)c2cccc(O)c2)C(O)(c2ccncc2)C1 (centres undefined) | nt | nt | 8.3
COc1ccccc1NC(=O)C1=C(C)NC(=S)NC1c1ccc(O)cc1 (centres undefined) | nt | nt | -4.9
COc1ccc(N2C(=O)NC(=O)/C(=C/c3ccc(-c4ccc(C(=O)O)cc4)o3)C2=O)cc1 | nt | nt | 10.1
COC(=O)c1ccc(C(=O)OC)c(NC(=O)CC(c2ccccc2)c2ccccc2)c1 | nt | nt | 8.3
O=C(COc1ccccc1)NCCCn1ccnc1 | nt | nt | 15.0
CNc1cc([N+](=O)[O-])ccc1N/C=C\C(=O)c1ccc2c(c1)OCO2 | nt | nt | -3.1
O=C(NC1CCCCCC1)c1cc(-c2ccco2)nc2ccccc12 | nt | nt | 97.9*
O=C(/C=C/c1cccc([N+](=O)[O-])c1)Nc1ccc2nn(-c3ccccc3)nc2c1 | nt | nt | 102.3*
O=C(Cc1ccc(Cl)cc1)NNS(=O)(=O)c1ccccc1 | nt | nt | -6.9
O=c1c2c(nc3cc(-c4ccc(Br)cc4)[nH]n13)CCS2 | nt | nt | 51.6*
CC(C)(C)C1CCc2c(sc(NC(=O)C3CC4CCC3C4)c2C(N)=O)C1 (centres undefined) | nt | nt | 97.4*
CN(CC(O)c1cccc(O)c1)C(=O)c1ccccc1 (centres undefined) | nt | nt | 4.3
SMILES | TNAP act DEA | AP complement | HePTP inhibitor
CCN(CC)c1ccc(/C=C2/C(=O)NN(c3ccc(C)cc3)C2=O)c(O)c1 | nt | nt | 60.6*
O=C(Nc1c(Cl)cccc1Cl)c1cc2c(ccc3ccccc32)oc1=O | nt | nt | 8.5
CCOC(=O)c1c(NC(=O)C2CC2)sc(C(=O)Nc2ccccc2F)c1C | nt | nt | 6.6
Cc1ccc(COc2cc3oc(=O)c4c(c3cc2Cl)CCC4)cc1 | nt | nt | -5.7
CCOC(=O)c1ccc(-n2c(C)nc3ccccc3c2=O)cc1 | 0.9 | 6.5 | 3.6
C=CCN1C(=O)/C(=C\c2ccc(-c3ccc(F)cc3)o2)C(=O)NC1=S | nt | nt | 62.1*
CC(C(=O)NN)C1=NC(C)(C)Cc2ccccc21 (centres undefined) | nt | nt | 54.5*
CCc1ccc(/C=C2/C(=O)NC(=O)N(c3cccc(C)c3)C2=O)cc1 | nt | nt | 8.8
CCCCCCCCNc1nc(OC)nc(OC)n1 | nt | nt | 67.5*
O=c1cc(-c2ccc([N+](=O)[O-])cc2)nc2cc(-c3cccc(Cl)c3)[nH]n12 | nt | nt | 78.4*
CCOc1ccc(NC(=O)c2cc(OCC)c(OCC)c(OCC)c2)c([N+](=O)[O-])c1 | nt | nt | 53.6*
O=C(O)c1ccc(NC(=O)c2ccc3c(c2)C(=O)N(c2ccc([N+](=O)[O-])cc2)C3=O)cc1 | nt | nt | 59.1*
CCOc1ccc(NC(=O)CC2S/C(=N\N=C3/CCCc4ccccc43)NC2=O)cc1 (centres undefined) | nt | nt | 4.3
Cc1ccc(C)n1-c1ccccc1C(=O)O | nt | nt | 104.3*
COc1cccc(NC2=C(Cl)C(=O)N(c3ccc(C)cc3C)C2=O)c1 | nt | nt | -16.2
Cc1nn(-c2ccccc2C(=O)O)c(=O)c2ccccc12 | 0.9 | 11.1 | 15.2
CCOc1ccc(NC(=O)c2cccc(Oc3ccccc3)c2)c([N+](=O)[O-])c1 | nt | nt | 5.1
COC(=O)CCN1C(=O)/C(=C/c2ccc(Cl)cc2Cl)SC1=S | nt | nt | 0.7
COC(=O)c1ccccc1NC(=O)c1ccc(C)cc1 | nt | nt | 8.7
CCOC(=O)c1ccc(-n2c(-c3ccccc3)nc3ccccc3c2=O)cc1 | nt | nt | 97.9*
O=C(Nc1ccccc1NC(=O)NC1CCCCC1)NC1CCCCC1 | 1 | 6.0 | 2.6
